Experimental data gathered from unrelated publications.
Each line is one published result; the experiments were not run side by side. pEC50: −log10 of the molar value.

Compound	target or system	assay	setting	endpoint	result
CCN(O)N=Nc1ccc(S(=O)(=O)Nc2onc(C)c2C)cc1	–	DPPH scavenging, absorbance	120 µg/mL	inhibition	22.5%
COc1ccc(-c2ccc(-c3ccc(C(=N)N)nc3)s2)cc1	786-0	cell growth or viability	–	GI50	1.88 µM
Cn1nnc2c(C(N)=O)ncn2c1=O	MGC-803	cell growth or viability	–	pEC50	3.45
COc1cc(C=Cc2cc(-c3ccc(N(C)C)cc3)nc(O)n2)ccc1O	–	DPPH scavenging	100 µg/mL	inhibition	71.7%
Cc1cccc(N(O)N=Nc2ccc(S(=O)(=O)Nc3cc(C)on3)cc2)c1	–	DPPH scavenging, absorbance	300 µg/mL	inhibition	37.1%
O=C1O[C@H]([C@@H](O)CO)C(O)=C1O	–	DPPH scavenging, absorbance	80 µM	inhibition	53.7%
O=C1O[C@H]([C@@H](O)CO)C(O)=C1O	–	DPPH scavenging	100 µg/mL	inhibition	81.3%
CCCN(O)N=Nc1ccc(S(=O)(=O)Nc2cc(C)on2)cc1	–	DPPH scavenging, absorbance	300 µg/mL	inhibition	27.6%
COc1cc(C=Cc2cc(-c3ccccc3)nc(O)n2)ccc1O	–	DPPH scavenging	50 µg/mL	inhibition	61.6%
Oc1ccc(Br)cc1C=NCCN1CCOCC1	–	DPPH scavenging, absorbance	120 µM	inhibition	28.6%
COc1cc(C=CC(=O)CC(c2ccc(N(C)C)cc2)n2ccnc2)ccc1O (stereo not drawn)	–	DPPH scavenging	12.5 µg/mL	inhibition	42.7%
O=C(Nc1ccc2c(c1)OC(F)(F)O2)Nc1ccc(Cl)c(C(F)(F)F)c1	Salmonella	microbial growth	clinical isolate	MIC	> 100 µM
